Experimental data published in ChEMBL document CHEMBL4325934, “Discovery of 12-Thiazole Abietanes as Selective Inhibitors of the Human Metabolic Serine Hydrolase hABHD16A” (ACS Med Chem Lett, 2018).
Activity calls are given as the source filed them. The calls are words filed in the database; no cut-off is given here.

Legend:
[1] = target: T1, Phosphatidylserine lipase ABHD16A (Homo sapiens) (UniProt O95870); test: Inhibition of human ABHD16A expressed in HEK293 cells assessed as residual activity at 10 uM preincubated for 30 mins followed by 1-LG substrate addition and measured after 90 to 120 mins by fluorometric assay relative to control; format: cell-based
T1 sequence (whole entry): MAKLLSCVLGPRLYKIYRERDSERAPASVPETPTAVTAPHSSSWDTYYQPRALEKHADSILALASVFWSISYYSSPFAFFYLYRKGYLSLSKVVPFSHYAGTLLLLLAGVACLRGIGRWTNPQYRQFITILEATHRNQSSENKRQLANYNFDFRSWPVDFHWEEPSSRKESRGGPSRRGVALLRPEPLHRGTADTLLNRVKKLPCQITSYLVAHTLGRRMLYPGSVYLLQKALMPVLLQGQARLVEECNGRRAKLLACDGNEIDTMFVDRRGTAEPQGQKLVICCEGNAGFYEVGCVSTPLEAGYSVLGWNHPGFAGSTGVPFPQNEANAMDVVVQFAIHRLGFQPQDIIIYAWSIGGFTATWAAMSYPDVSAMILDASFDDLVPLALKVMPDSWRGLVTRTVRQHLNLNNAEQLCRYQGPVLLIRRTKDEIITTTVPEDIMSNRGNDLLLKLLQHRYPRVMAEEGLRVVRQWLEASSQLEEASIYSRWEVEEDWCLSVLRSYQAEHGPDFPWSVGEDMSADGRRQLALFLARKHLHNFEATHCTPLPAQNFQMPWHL
Summary of the method: (§1)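 Lysates of HEK293 cells transiently overexpressing human ABHD16A were pretreated 30 min with DMSO (control) or inhibitor, then 1-LG substrate was added (25 µM final), and liberated glycerol was measured. The single-concentration screen was at 10 µM, reported as % control activity (mean ± SD, n=2-3). Dose-responses used four concentrations (0.1-100 µM), duplicate wells, two independent experiments.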

[2] = target: T2, ABHD12 (lysophosphatidylserine lipase) (Homo sapiens, UniProt Q8N2K0); test: Inhibition of human ABHD12 expressed in HEK293 cells assessed as residual activity at 10 uM preincubated for 30 mins followed by 1-AG substrate addition and measured after 90 to 120 mins by fluorometric assay relative to control; format: cell-based; details: HEK293 cells that express human ABHD12, probe 1-AG, read-out: Activity
T2 sequence (Q8N2K0 whole entry): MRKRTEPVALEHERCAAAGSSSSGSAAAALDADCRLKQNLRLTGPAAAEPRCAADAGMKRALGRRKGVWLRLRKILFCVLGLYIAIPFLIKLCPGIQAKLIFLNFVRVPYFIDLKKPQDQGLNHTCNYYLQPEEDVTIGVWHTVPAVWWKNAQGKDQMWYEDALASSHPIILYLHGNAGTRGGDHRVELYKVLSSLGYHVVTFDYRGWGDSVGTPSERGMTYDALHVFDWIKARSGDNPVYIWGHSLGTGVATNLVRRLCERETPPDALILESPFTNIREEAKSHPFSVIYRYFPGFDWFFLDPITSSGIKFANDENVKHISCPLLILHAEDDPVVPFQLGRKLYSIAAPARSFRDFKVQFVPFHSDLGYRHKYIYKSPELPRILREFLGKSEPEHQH
Summary of the method: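 Screened at 10 µM in lysates of HEK293 cells overexpressing human ABHD12, given as remaining hydrolase activity relative to control (mean ± SD, n=2-3).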

[3] = target: T3, Phosphatidylserine lipase ABHD16A (Rattus norvegicus) (UniProt Q6MG55); test: Inhibition of TAMRA-FP binding to ABHD16A in rat cerebellar membranes at 10 uM preincubated for 1 hr followed by TAMRA-FP addition measured after 1 hr by fluorescence based ABPP analysis; format: cell membranes; details: Cerebellum, Membrane
T3 sequence (whole entry): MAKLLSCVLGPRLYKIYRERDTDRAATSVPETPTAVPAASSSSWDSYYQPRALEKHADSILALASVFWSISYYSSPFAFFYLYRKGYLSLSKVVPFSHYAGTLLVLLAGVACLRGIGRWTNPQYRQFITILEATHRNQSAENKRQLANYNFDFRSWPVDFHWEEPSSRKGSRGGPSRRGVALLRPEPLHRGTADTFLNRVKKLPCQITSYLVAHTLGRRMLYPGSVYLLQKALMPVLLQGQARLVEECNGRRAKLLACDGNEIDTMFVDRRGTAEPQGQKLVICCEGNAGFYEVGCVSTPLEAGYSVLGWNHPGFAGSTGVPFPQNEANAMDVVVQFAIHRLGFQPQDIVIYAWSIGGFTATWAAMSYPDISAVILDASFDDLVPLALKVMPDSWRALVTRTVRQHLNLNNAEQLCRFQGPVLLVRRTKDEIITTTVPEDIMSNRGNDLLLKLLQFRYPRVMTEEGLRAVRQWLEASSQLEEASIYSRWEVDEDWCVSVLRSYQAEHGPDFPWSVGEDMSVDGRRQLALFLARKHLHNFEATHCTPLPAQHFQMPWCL

[4] = target: T1, Phosphatidylserine lipase ABHD16A (Homo sapiens); test: Inhibition of human ABHD16A expressed in HEK293 cells assessed as residual activity at 100 uM preincubated for 30 mins followed by 1-LG substrate addition and measured after 90 to 120 mins by fluorometric assay relative to control; format: cell-based; summary of the method: as §1
[5] = target: T1, Phosphatidylserine lipase ABHD16A (Homo sapiens); test: Ratio of IC50 for reversible inhibition of human ABHD16A expressed in HEK293 cells to IC50 for inhibition of human ABHD16A expressed in HEK293 cells; format: cell-based
Summary of the method: (§2)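 Reversibility test: hABHD16A-HEK293 lysate treated with inhibitor was rapidly diluted 40-fold before substrate addition. Inhibitor range extended up to 1 mM, and potency was compared with the routine assay (30 min pretreatment, 1-LG hydrolysis, glycerol read-out). Mean ± SD from two independent experiments.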

[6] = target: T4, Phosphatidylserine lipase ABHD16A (Homo sapiens, UniProt O95870); test: Inhibition of human ABHD16A expressed in HEK293 cells preincubated for 30 mins followed by 1-LG substrate addition and measured after 90 to 120 mins by fluorometric assay; format: cell-based; summary of the method: as §1
T4 sequence (O95870 whole entry): T1 sequence (whole entry)

[7] = target: T3, Phosphatidylserine lipase ABHD16A (Rattus norvegicus); test: Inhibition of TAMRA-FP binding to ABHD16A in rat cerebellar membranes preincubated for 1 hr followed by TAMRA-FP addition measured after 1 hr by fluorescence based ABPP analysis; format: cell membranes; details: Cerebellum, Membrane
Summary of the method: (§3)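 Competitive ABPP in rat cerebellar membrane proteome: the proteome was pretreated with inhibitor, then labelled with the TAMRA-FP probe, and loss of band labelling was read by fluorescence. Reversible test inhibitors were used at 20 and 200 µM.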

[8] = target: T4, Phosphatidylserine lipase ABHD16A; test: Reversible inhibition of human ABHD16A expressed in HEK293 cells preincubated for 30 mins followed by 40 fold compound dilution and subsequent 1-LG substrate addition and measured at 30 mins time interval for 120 mins by fluorometric assay; format: cell-based; summary of the method: as §2
[9] = target: T1, Phosphatidylserine lipase ABHD16A (Homo sapiens); test: Potency index, ratio of tetrahydrolipstatin IC50 to compound IC50 for inhibition of ABHD16A (unknown origin)
[10] = target: T1, Phosphatidylserine lipase ABHD16A (Homo sapiens); test: Inhibition of TAMRA-FP binding to human ABHD16A expressed in HEK293 cells at 20 to 200 uM preincubated for 1 hr followed by TAMRA-FP addition measured after 1 hr by fluorescence based ABPP analysis; format: cell-based
[11] = target: T3, Phosphatidylserine lipase ABHD16A (Rattus norvegicus); test: Inhibition of TAMRA-FP binding to ABHD16A in rat cerebellar membranes at 200 uM preincubated for 1 hr followed by TAMRA-FP addition measured after 1 hr by fluorescence based ABPP analysis; format: cell membranes; details: Cerebellum, Membrane; summary of the method: as §3
[12] = target: T3, Phosphatidylserine lipase ABHD16A (Rattus norvegicus); test: Inhibition of TAMRA-FP binding to ABHD16A in rat cerebellar membranes at 1 uM preincubated for 1 hr followed by TAMRA-FP addition measured after 1 hr by fluorescence based ABPP analysis; format: cell membranes; details: Cerebellum, Membrane
Summary of the method: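 Competitive ABPP on rat cerebellar membrane proteome. Proteome was pretreated with inhibitor, then labeled with the serine hydrolase probe TAMRA-FP. Loss of labeling of the band migrating at ~63 kDa, assigned as ABHD16A, was the read-out.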

[13] = target: Acyl-protein thioesterase 2 (Rattus norvegicus) (UniProt Q9QYL8); test: Binding affinity to LYPLA2 in rat cerebellar membranes at 10 uM measured after 1 hr by fluorescence based ABPP analysis; format: cell membranes; details: Cerebellum, Membrane; summary of the method: as §3
Sequence of Acyl-protein thioesterase 2 (Rattus norvegicus) (Q9QYL8 whole entry): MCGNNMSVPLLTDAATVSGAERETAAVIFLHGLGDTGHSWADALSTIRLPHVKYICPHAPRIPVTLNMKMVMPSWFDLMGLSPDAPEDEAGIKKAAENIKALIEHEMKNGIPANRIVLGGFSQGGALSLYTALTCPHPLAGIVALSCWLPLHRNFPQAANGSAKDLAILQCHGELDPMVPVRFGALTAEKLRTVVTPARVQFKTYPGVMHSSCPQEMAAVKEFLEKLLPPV

[14] = target: Acyl-protein thioesterase 1 (Rattus norvegicus) (UniProt P70470); test: Binding affinity to LYPLA1 in rat cerebellar membranes at 10 uM measured after 1 hr by fluorescence based ABPP analysis; format: cell membranes; details: Cerebellum, Membrane
Sequence of Acyl-protein thioesterase 1 (Rattus norvegicus) (P70470 whole entry): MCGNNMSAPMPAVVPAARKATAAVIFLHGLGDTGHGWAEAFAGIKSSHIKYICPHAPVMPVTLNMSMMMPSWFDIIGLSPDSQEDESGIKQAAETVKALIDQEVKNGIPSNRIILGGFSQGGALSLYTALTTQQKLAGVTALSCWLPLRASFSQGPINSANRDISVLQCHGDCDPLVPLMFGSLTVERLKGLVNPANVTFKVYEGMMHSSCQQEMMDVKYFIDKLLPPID

Row | SMILES | Activity [1] [%] | activity at 10 µM [2] [%] | further results
1 | CCOC(=O)c1nc(-c2cc3c(cc2C(C)C)CC[C@H]2[C@](C)(C(=O)OC)CCC[C@]32C)cs1 | 48.7 | 73.8 | –
2 | Cc1nc(-c2cc3c(cc2C(C)C)CC[C@H]2[C@](C)(CO)CCC[C@]32C)cs1 | 66.3 | 98.7 | –
3 | COC(=O)[C@]1(C)CCC[C@]2(C)c3cc(-c4csc(C)[n+]4C)c(C(C)C)cc3CC[C@@H]12 | 82.7 | 92.8 | –
4 | COC(=O)[C@]1(C)CCC[C@]2(C)c3cc(-c4csc(-c5ccc(Cl)cc5)n4)c(C(C)C)cc3CC[C@@H]12 | 99.3 | 96.6 | –
5 | COC(=O)[C@]1(C)CCC[C@]2(C)c3cc(-c4csc(-c5ccccc5Cl)n4)c(C(C)C)cc3CC[C@@H]12 | 86.6 | 101 | –
6 | CC[n+]1c(-c2cc3c(cc2C(C)C)CC[C@H]2[C@](C)(C(=O)OC)CCC[C@]32C)csc1C | 81.5 | 91.1 | –
7 | Cc1nc(-c2cc3c(cc2C(C)C)CC[C@H]2[C@](C)(C(=O)O)CCC[C@]32C)cs1 | 98.4 | 102 | –
8 | COC(=O)[C@]1(C)CCC[C@]2(C)c3cc(-c4csc(-c5ccccc5)n4)c(C(C)C)cc3CC[C@@H]12 | 73.8 | 89.8 | –
9 | CCCCCCCCCCC[C@@H](C[C@@H]1OC(=O)[C@H]1CCCCCC)OC(=O)[C@H](CC(C)C)NC=O | – | – | inhibition [3]: Active
10 | CCCCCCCCCCCCCC1OC(=O)/C1=C\CCCCC(N)=O (configuration not stated) | – | – | Ratio IC50 [9]: 1.3
11 | COC(=O)[C@]1(C)CCC[C@]2(C)c3cc(-c4csc(C#N)n4)c(C(C)C)cc3CC[C@@H]12 | 42.8 | 94.3 | inhibition [10]: inactive; Activity [4]: 25%; Ratio IC50 [5]: 6.4; IC50 [6]: 4.9 to 5.2 µM; inhibition [11]: Active; IC50 [8]: 31.6 µM
12 | COc1nn(-c2ccc(F)cc2)c(=O)o1 | – | – | Ratio IC50 [9]: 5.3; inhibition [12]: Active
13 | CC(C)c1cc2c(cc1-c1csc(N)n1)[C@@]1(C)CCC[C@@](C)(CO)[C@@H]1CC2 | 74.6 | 87.8 | –
14 | CCCCCCCCCC[C@@H]1C(=O)O[C@H]1CCc1ccc(OC)c(OC)c1 [PALMOSTATIN B] | – | – | inhibition [3]: Active; Ratio IC50 [5]: 1.8; Activity [13]: Active; Activity [14]: Active; IC50 [6]: 0.099 to 0.105 µM; Ratio IC50 [9]: 1.7; IC50 [8]: 0.057 µM

Second part, led by results:

Row | Activity [1] [%] | activity at 10 µM [2] [%] | SMILES | further results
15 | 62.9 | 77.8 | CC(C)c1cc2c(cc1-c1cscn1)[C@@]1(C)CCC[C@@](C)(C(=O)OCCO)[C@@H]1CC2 | –
16 | 82.1 | 98.7 | CC(C)c1cc2c(cc1-c1cscn1)[C@@]1(C)CCC[C@@](C)(C(N)=O)[C@@H]1CC2 | –
17 | 80.1 | 91.1 | COC(=O)[C@]1(C)CCC[C@]2(C)c3cc(-c4csc[n+]4C)c(C(C)C)cc3CC[C@@H]12 | –
18 | 50.3 | 91.5 | COC(=O)[C@]1(C)CCC[C@]2(C)c3cc(-c4cscn4)c(C(C)C)cc3CC[C@@H]12 | –
19 | 58.2 | 103 | COC(=O)[C@]1(C)CCC[C@]2(C)c3cc(-c4csc(N)n4)c(C(C)C)cc3CC[C@@H]12 | –
20 | 65.9 | 96.3 | CC(C)c1cc2c(cc1-c1cscn1)[C@@]1(C)CCC[C@@](C)(CO)[C@@H]1CC2 | –
21 | 91.5 | 98.4 | CC(C)c1cc2c(cc1-c1cscn1)[C@@]1(C)CCC[C@@](C)(C(=O)O)[C@@H]1CC2 | –
22 | 80.6 | 99.6 | Cc1nc(-c2cc3c(cc2C(C)C)CC[C@H]2[C@](C)(C(N)=O)CCC[C@]32C)cs1 | –
23 | 80 | 96.9 | CC(C)c1cc2c(cc1-c1csc(N)n1)[C@@]1(C)CCC[C@@](C)(C(N)=O)[C@@H]1CC2 | –
24 | 23 | 100 | COC(=O)[C@]1(C)CCC[C@]2(C)c3cc(-c4csc(C)n4)c(C(C)C)cc3CC[C@@H]12 | Activity [4]: 12%; Ratio IC50 [5]: 11.4; IC50 [6]: 3.4 to 3.6 µM; inhibition [7]: Dose-dependent effect; IC50 [8]: 41.1 µM
